# Screening results: PubChem, The Scripps Research Institute Molecular Screening Center
# This is a sample that favours compounds with a hit; in the whole collection about 0.59% have one here.
# TRPN1 ag: zebrafish TRPN1 (NompC) channel agonism; HEK293 zebrafish TRPN1-YFP, Fluo-8 calcium fluorescence; 100% = response to 87 µM carbachol; activation, % at 3 µM; 220,000 tested, 0.18% active; AID 1424;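 active = activation above its plate's cutoff, the mean activation of test wells on that plate plus 3 SD, cut at about 19% in these data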;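 note: 0% = DMSO alone and 100% = 87 µM carbachol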
#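 Material: zebrafish TRPN1-YFP in HEK293 cells; Doses: single test compound dose, 3 µM nominal, 0.3% DMSO; Timing: dye loading 1 h at 37 °C, then 30 min room temperature; Technique: intracellular calcium fluorescence with Fluo-8; Benchmarks: high carbachol 87 µM, low DMSO alone.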
# OXTR potentiate: human OXTR potentiation. P30559. CHO-OTR cells, Fluo-8 calcium fluorescence, potentiator mode; 0% = oxytocin EC15, 100% = EC100. activation, % at 3 µM. 320,000 tested, 0.061% active;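 active = activation above that plate's cutoff, the mean activation of tested compounds plus 3 SD, cut at about 6.6% in these data, passing the limit was not always enough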;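 note: 100% uses oxytocin at 75 nM as the full agonist control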
# Target sequence (P30559 whole entry, looked up): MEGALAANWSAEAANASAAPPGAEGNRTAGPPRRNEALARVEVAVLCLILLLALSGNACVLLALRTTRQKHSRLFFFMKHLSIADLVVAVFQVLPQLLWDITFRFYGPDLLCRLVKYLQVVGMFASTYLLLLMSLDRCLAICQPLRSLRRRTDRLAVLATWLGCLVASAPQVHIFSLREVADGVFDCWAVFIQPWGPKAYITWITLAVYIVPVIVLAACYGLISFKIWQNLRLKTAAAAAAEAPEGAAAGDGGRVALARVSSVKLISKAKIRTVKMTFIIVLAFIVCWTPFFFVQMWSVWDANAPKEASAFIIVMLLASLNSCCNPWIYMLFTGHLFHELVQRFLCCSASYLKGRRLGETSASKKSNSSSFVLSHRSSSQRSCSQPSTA
#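 test system = CHO-OTR cells, human receptor | compound = single-point 3.0 µM | schedule = 6 min compound pre-incubation at room temperature, 100 s kinetic read | signal = Fluo-8 no-wash calcium dye fluorescence, excitation 470-495 nm, emission 515-575 nm | repeats = single well per compound, singlicate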
# V1R ag counter: counter-screen for oxytocin receptor agonists: human V1a receptor agonists. CHO-V1R cells, Fluo-8 calcium fluorescence, agonist mode; 0% DMSO, 100% 3 nM vasopressin. activation, % at 3 µM. P37288. 320,000 tested, 0.25% active;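 active = activation above the mean activation of all tested compounds plus 3 SD, per screening run, cut at about 20% in these data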;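 note: signal is peak over basal fluorescence ratio across a 100 second FLIPR read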
# OXTR ag: activates the human oxytocin receptor; P30559; CHO-OTR cells, Fluo-8 calcium fluorescence; normalized: DMSO 0%, oxytocin 100%; activation, % at 3 µM; 320,000 tested, 0.32% active; AID 2435;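 active = activation above the mean of all tested compounds plus 3 SD, cutoff set per screening run, cut at about 20% in these data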;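 note: peak over basal fluorescence ratio from a 100 s FLIPR kinetic read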
# TRPML3 agonist: agonists of human TRPML3 channel; Q8TDD5; HEK293 TRPML3-YFP, Fluo-8 calcium fluorescence; 100% = the carbachol control signal; activation, % at 3 µM; 220,000 tested, 0.29% active; AID 1448;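 active = activation above its plate's cutoff, the mean activation of the plate's test wells plus 3 SD, cut at about 12% in these data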;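 note: 0% = DMSO only wells and 100% = carbachol wells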
#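 Test system – HEK293 line with stable expression of human TRPML3-YFP channel · Control set – carbachol 87 µM final as high control (100%), DMSO as low control (0%) · Signal – Fluo-8 calcium dye fluorescence, ex 470-495, em 515-575 nm · Incubation – 1-h 37 °C dye load, 5-s basal, 120-s post-compound reads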
# OXTR pot confirm: human OXTR potentiation, confirmation | CHO-OTR cells, Fluo-8 calcium fluorescence; scaled from low-dose to maximal oxytocin | AID 434985 | activation, % at 3 µM | shares compounds with OXTR potentiate | 180 tested, under 10 active;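 active = mean percent activation over triplicates above a cutoff set from solvent-only control plates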;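 note: compounds tested in the presence of an EC15 dose of oxytocin; 0% = EC15 oxytocin with DMSO and 100% = EC100 oxytocin with DMSO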
# An asterisk follows results filed as active; · = no result given.
SMILES,TRPN1 ag,OXTR potentiate,V1R ag counter,OXTR ag,TRPML3 agonist,OXTR pot confirm
COCCOc1ccc(C(F)(F)F)cc1NC(=O)c1ccccc1,-0.3,14.2*,-1.0,-1.6,0.6,-2.0
S=C(NCc1ccco1)Nc1ccc(Cl)cn1,·,-7.4,-0.3,-0.7,·,·
Cc1ccc(-n2nc(C(=O)c3ccccc3)n3c(=O)c(Cc4ccccc4)nnc23)cc1,1.1,9.9*,-2.0,-0.6,0.6,0.0
Cn1cc(CN2CCCC(C(=O)Nc3cccc(-c4cc5ccccc5[nH]4)c3)C2)cn1 (centres undefined),·,-14.3,4.5,7.9,·,·
CCOc1ccc(CCNC(=O)COC(=O)c2cc(OC)cc(OC)c2)cc1OCC,-2.3,9.8*,-0.9,-1.9,-0.6,-3.1
C[C@H]1COC(=O)[C@@H](Cc2ccc(F)cc2)C/C=C\C[C@@H](CC(=O)NCCO)C(=O)N1,·,14.2*,1.0,1.6,·,-3.1
CC(C)CN(C(=O)CSc1nnc2ccccn12)C1CCS(=O)(=O)C1 (centres undefined),·,14.5*,1.7,1.1,·,-6.9
COc1cc(OC)cc(C(=O)NCC(=O)N2CCN(S(=O)(=O)c3ccccc3F)CC2)c1,·,13.7*,0.3,0.9,·,0.6
Cc1cccc(C(=O)NCCCNC(=O)c2cccnc2)c1,·,-6.1,1.7,0.5,·,·
Cc1cc(SCC(=O)c2ccc(Cl)cc2)nc(=O)[nH]1,·,12.4*,1.7,0.4,·,1.4
CCOC(=O)N[C@H](Cc1c[nH]c2ccccc12)C(=O)NC1CC1,-0.7,10.4*,0.4,1.2,-0.5,-1.6
O=C(Nc1ccc(Cl)cc1)c1nc[nH]c1C(=O)N1CCN(c2ccccc2)CC1,·,-2.7,1.0,0.8,·,·
Cc1cc(S(=O)(=O)Nc2ccc(C(=O)NCC3(N4CCCCC4)CCCCC3)cc2)ccc1F,·,6.5,0.1,0.7,·,·
Cc1ccc(CNC(=O)C2CCC(=O)N2C2CCCCC2)cc1 (centres undefined),-0.2,10.3*,0.3,1.4,0.2,-4.9
Cc1c(C(=O)NCc2ccccn2)oc2c(Cl)cccc12,·,12.7*,9.1,1.0,·,1.8
Cc1ccc(SCc2cc(=O)n3[nH]cnc3n2)cc1,2.2,9.8*,-0.8,1.0,-0.5,-4.0
CC(C)(C)c1ccc(NC(=O)c2ccc(=O)[nH]n2)cc1,·,-26.6,2.2,0.2,·,·
CCOC(=O)c1ccccc1NC(=O)COC(=O)CCC1CCCC1,·,-7.3,-1.0,-1.6,·,·
CCn1c(=O)c(C(=O)Nc2ccccn2)c(O)c2ccccc21,1.7,12.4*,3.1,0.4,0.9,-3.1
O=C(Cn1ncc(Cl)c(Cl)c1=O)NC(=O)NC1CCCCC1,·,2.9,0.5,0.4,·,·
Cc1ccc(-n2ncc3c(N4CCC(C(N)=O)CC4)ncnc32)c(C)c1,-0.7,13.5*,-0.8,0.3,0.0,-1.6
Cc1ccccc1-c1nc(CN(C)C(C)c2ccon2)c(C)o1 (centres undefined),-1.1,12.8*,-1.2,-1.3,-0.3,-0.7
CCOC(=O)N1CCN(C(=O)C2CCN(C(=O)Nc3ccccc3)CC2)CC1,·,11.2*,1.9,2.2,·,3.4
CCCCn1c(-c2ccoc2C)n[nH]c1=S,-1.1,10.0*,0.1,1.4,0.3,-7.0
CCOc1cc(/C=N/NC(=O)C(=O)NC2CC2)cc(Br)c1O,0.8,15.7*,0.1,-1.1,0.6,-6.2
SMILES,TRPN1 ag,OXTR potentiate,V1R ag counter,OXTR ag,TRPML3 agonist,OXTR pot confirm
CC1CCCCC1NC(=O)CCS(=O)(=O)c1cc2c(cc1Cl)NC(=O)CO2 (centres undefined),·,25.1*,0.4,-0.2,·,-3.1
CCOC(=O)Cn1c(=O)oc2cc(S(=O)(=O)NCCc3ccc(C)cc3)ccc21,3.6,-10.1,10.2,13.2,1.6,·
O=S(=O)(c1ccc(Cl)nc1)N1CCCc2ccccc21,-1.1,8.3*,-0.6,-2.2,0.1,0.7
COc1ccc(OC)c(C(=O)CN2C(=O)C(=O)N(C3CCCC3)C2=O)c1,·,-4.7,-1.2,-1.1,·,·
O=C(CN1CCN(C(=O)CNC(=O)c2ccc3c(c2)OCO3)CC1)Nc1cccc(F)c1,·,3.4,0.2,-1.5,·,·
CC1CCN(CCCN2C(=O)C3C(C(=O)Nc4ccc(Cl)cc4)C4C=CC3(O4)C2C(=O)NC2CCCCC2)CC1 (centres undefined),·,5.1,-0.4,1.1,·,·
O=C(NC(Nc1nc2ccc([N+](=O)[O-])cc2s1)(C(F)(F)F)C(F)(F)F)c1cccnc1,18.1,-11.9,14.1,17.3,10.2,·
CC1(C)CCC[C@@]2(C)CC=C(C(=O)O)[C@@H]3C[C@]312,·,-1.7,0.8,1.0,·,·
O=C(Nc1ccc2ccccc2c1)c1ccc2[nH]c(=O)c(=O)[nH]c2c1,·,-7.8,0.7,0.0,·,·
Cc1ccc2c(CC(=O)NCCc3ccc(S(N)(=O)=O)cc3)coc2c1,2.3,9.3*,-0.9,0.5,0.4,-2.9
COc1cc(/C=C(/C#N)C(=O)NC(C)c2ccccc2)cc(OC)c1O (centres undefined),·,-4.9,6.7,9.2,·,·
CCOc1ccccc1NC(=O)c1cccc(NC(=O)CC(c2ccccc2)c2ccccc2)c1,2.4,26.4*,2.0,3.5,1.4,9.7*
O=C(CCCSc1nc2ccccc2[nH]1)NCc1ccccc1,-1.5,12.0*,2.5,-1.2,-0.6,-8.2
N#Cc1ccccc1S(=O)(=O)N1CCN(C(=O)[C@H](Cc2ccccc2)NC(=O)c2ccco2)CC1,·,3.0,-0.2,-0.2,·,·
COc1ccc(N2CCN(C3CCCN(C(=O)CN4CCOC4=O)C3)CC2)cc1 (centres undefined),·,-12.4,0.2,-0.2,·,·
CSCC[C@H](NC(=O)OC(C)(C)C)C(=O)NCC1CCC(C(=O)N[C@@H](Cc2ccccc2)C(=O)O)CC1 (some centres undefined),·,-3.1,0.1,1.8,·,·
O=C(Nc1nnc(-c2ccccc2Cl)o1)c1ccco1,-1.0,-4.9,0.5,0.5,-0.3,·
CCCOc1ccc(-c2c(C(=O)N/N=C/c3ccc(C)cc3)nnn2-c2nonc2N)cc1,0.6,22.2*,0.8,0.7,1.0,2.7
CCOc1ccc(N=C2NC(=O)S/C2=C\c2ccc(Cl)cc2)cc1,1.7,-12.0,0.5,-1.0,0.9,·
COc1ccc(NC(=O)/C(Cl)=C(/Cl)S(=O)Cc2ccccc2)cn1 (centres undefined),0.6,19.6*,1.4,-1.0,1.3,4.8
N#Cc1cn(-c2ccccc2)nc1-c1ccco1,-1.5,13.3*,-2.2,-2.2,0.1,-3.1
N=C1/C(=C/c2cccn2Cc2ccc(F)cc2)C(=O)N=C2SC=CN12,-0.8,-5.1,-1.6,-1.4,-0.5,·
O=C(NNC(=O)C1CC(c2cccs2)=NO1)NC1CCCCC1 (centres undefined),-0.1,1.8,0.0,0.7,-0.1,·
